In publication PMC6955635 (Drug Design, Development and Therapy, 2020):

Tests used:
healthy males [1] = assay: Adverse events, single-dose administration study; assay type: in vivo, human; conditions: single 12-h iv infusion, n = 6, number of subjects (%)
How it was run: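 Randomized, double-blind, dose-escalation study in healthy Japanese men: 8 per group, 1:3 placebo (D-mannitol) versus test compound at 3, 9 or 15 ng/kg/min. Single continuous IV infusion over 12 h (±30 min), hospitalized from the day before to the day after. Each escalation followed safety review of the next-day results. AEs were monitored throughout, plus vital signs, labs, physical exams and 12-lead ECG at set times. Monitor ECG ran to 24 h post-dose.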

healthy males [2] = assay: Adverse events, multiple-dose administration study; assay type: in vivo, human
[3] = Pharmacokinetics, plasma AM, single-dose administration study; assay type: in vivo, human; conditions: for AUC(0-t) / Cmax / Tmax / half-life: male, human, plasma, iv
[4] = Pharmacokinetics, plasma AM, multiple-dose administration study; assay type: in vivo, human; conditions: for half-life: T1/2 (terminal plasma elimination half-life), Phoenix WinNonlin; for half-life / Tmax: multiple administration, 8-h iv infusion 15 ng/kg/min per day for 7 days, mean ± SD; for Tmax: Tmax (time to maximum measured plasma concentration)
healthy males [5] = assay: Clinical laboratory tests; assay type: in vivo, human; conditions: all AM doses, single- and multiple-dose studies
[6] = system: normotensive and hypertensive patients; conditions: 30 ng/kg/min, after 90 min of intravenous infusion; cited from earlier work
[7] = male, human, plasma, iv, 15 ng/kg/min, Day 1
[8] = male, human, plasma, iv, 15 ng/kg/min, Day 7

Compound: CC[C@H](C)[C@H](NC(=O)[C@H](CCC(N)=O)NC(=O)[C@H](Cc1c[nH]cn1)NC(=O)[C@H](C)NC(=O)[C@H](CC(C)C)NC(=O)[C@H](CCCCN)NC(=O)[C@H](CCC(N)=O)NC(=O)[C@@H](NC(=O)[C@@H](NC(=O)[C@@H]1CSSC[C@H](NC(=O)CNC(=O)[C@H](Cc2ccccc2)NC(=O)[C@H](CO)NC(=O)[C@H](CCCNC(=N)N)NC(=O)[C@H](CC(C)C)NC(=O)CNC(=O)[C@H](CCC(N)=O)NC(=O)[C@H](Cc2ccccc2)NC(=O)[C@H](CC(N)=O)NC(=O)[C@H](CC(N)=O)NC(=O)[C@H](CCSC)NC(=O)[C@H](CO)NC(=O)[C@H](CCC(N)=O)NC(=O)[C@H](CCCNC(=N)N)NC(=O)[C@@H](N)Cc2ccc(O)cc2)C(=O)N[C@@H](CCCNC(=N)N)C(=O)N[C@@H](Cc2ccccc2)C(=O)NCC(=O)N[C@@H]([C@@H](C)O)C(=O)N1)[C@@H](C)O)C(C)C)C(=O)N[C@@H](Cc1ccc(O)cc1)C(=O)N[C@@H](CCC(N)=O)C(=O)N[C@@H](Cc1ccccc1)C(=O)N[C@H](C(=O)N[C@@H](CC(=O)O)C(=O)N[C@@H](CCCCN)C(=O)N[C@@H](CC(=O)O)C(=O)N[C@@H](CCCCN)C(=O)N[C@@H](CC(=O)O)C(=O)N[C@@H](CC(N)=O)C(=O)N[C@H](C(=O)N[C@@H](C)C(=O)N1CCC[C@H]1C(=O)N[C@@H](CCCNC(=N)N)C(=O)N[C@@H](CO)C(=O)N[C@@H](CCCCN)C(=O)N[C@H](C(=O)N[C@@H](CO)C(=O)N1CCC[C@H]1C(=O)N[C@@H](CCC(N)=O)C(=O)NCC(=O)N[C@@H](Cc1ccc(O)cc1)C(N)=O)[C@@H](C)CC)C(C)C)[C@@H](C)O [Adrenomedullin]
- Any adverse event (healthy males [1]; high dose 15 ng/kg/min): 2(33.3%)
- Deaths (healthy males [1]; high dose 15 ng/kg/min): 0
- Diarrhea (gastrointestinal disorders) (healthy males [1]; high dose 15 ng/kg/min): 0
- Headache (nervous system disorders) (healthy males [1]; high dose 15 ng/kg/min): 1(16.7%)
- Palpitations (cardiac disorders) (healthy males [1]; high dose 15 ng/kg/min): 0
- Serious adverse events (healthy males [1]; high dose 15 ng/kg/min): 0
- Severe adverse events (healthy males [1]; high dose 15 ng/kg/min): 0
- Treatment-related adverse events (healthy males [1]; high dose 15 ng/kg/min): 2(33.3%)
- Wenckebach type atrioventricular block (cardiac disorders) (healthy males [1]; high dose 15 ng/kg/min): 1(16.7%)
- Any adverse event (healthy males [1]; low dose 3 ng/kg/min): 0
- Deaths (healthy males [1]; low dose 3 ng/kg/min): 0
- Diarrhea (gastrointestinal disorders) (healthy males [1]; low dose 3 ng/kg/min): 0
- Headache (nervous system disorders) (healthy males [1]; low dose 3 ng/kg/min): 0
- Palpitations (cardiac disorders) (healthy males [1]; low dose 3 ng/kg/min): 0
- Serious adverse events (healthy males [1]; low dose 3 ng/kg/min): 0
- Severe adverse events (healthy males [1]; low dose 3 ng/kg/min): 0
- Treatment-related adverse events (healthy males [1]; low dose 3 ng/kg/min): 0
- Wenckebach type atrioventricular block (cardiac disorders) (healthy males [1]; low dose 3 ng/kg/min): 0
- Any adverse event (healthy males [1]; medium dose 9 ng/kg/min): 3(50.0%)
- Deaths (healthy males [1]; medium dose 9 ng/kg/min): 0
- Diarrhea (gastrointestinal disorders) (healthy males [1]; medium dose 9 ng/kg/min): 0
- Headache (nervous system disorders) (healthy males [1]; medium dose 9 ng/kg/min): 1(16.7%)
- Palpitations (cardiac disorders) (healthy males [1]; medium dose 9 ng/kg/min): 0
- Serious adverse events (healthy males [1]; medium dose 9 ng/kg/min): 0
- Severe adverse events (healthy males [1]; medium dose 9 ng/kg/min): 0
- Treatment-related adverse events (healthy males [1]; medium dose 9 ng/kg/min): 3(50.0%)
- Wenckebach type atrioventricular block (cardiac disorders) (healthy males [1]; medium dose 9 ng/kg/min): 2(33.3%)
- ECG abnormalities, including monitor ECG (healthy males [2]; 15 ng/kg/min 8 h per day for 7 days): not reported
- Withdrawal from the study due to headache (healthy males [2]; AM 15 ng/kg/min group, n = 6): one withdrawal
- Increase of Cmax compared to the basal concentration of AM ([3]; high-dose AM group (15 ng/kg/min), single 12-h iv infusion): sevenfold
- AUC(0-t) ([3]; 3 ng/kg/min): 0.163 ± 0.0212 ng·h/mL
- Cmax ([3]; 3 ng/kg/min): 0.01 ± 0.0011 ng/mL
- Tmax ([3]; 3 ng/kg/min): 9.3 ± 4.7 h
- half-life ([3]; 3 ng/kg/min): 1.04 ± 0.92 h
- AUC(0-t) ([3]; 9 ng/kg/min): 0.295 ± 0.0521 ng·h/mL
- Cmax ([3]; 9 ng/kg/min): 0.0255 ± 0.0037 ng/mL
- Tmax ([3]; 9 ng/kg/min): 10.7 ± 1.6 h
- half-life ([3]; 9 ng/kg/min): 0.3 ± 0.2 h
- AUC(0-t) ([3]; 15 ng/kg/min): 0.532 ± 0.0915 ng·h/mL
- Cmax ([3]; 15 ng/kg/min): 0.0504 ± 0.0093 ng/mL
- Tmax ([3]; 15 ng/kg/min): 10 ± 2.2 h
- half-life ([3]; 15 ng/kg/min): 0.23 ± 0.15 h
- Accumulation of plasma AM ([4]; after the end of the 7-day AM administration, 15 ng/kg/min 8 h per day): accumulation was not observed
- Cmax ([4]; male, human, plasma, iv, 15 ng/kg/min): 0.0479 ± 0.0109 ng/mL
- half-life [4, 7]: 0.45 ± 0.66 h
- half-life [4, 8]: 0.17 ± 0.07 h
- Tmax [4, 7]: 7.2 ± 1.1 h
- Tmax [4, 8]: 6.8 ± 1.1 h
- Changes in clinical laboratory test values (healthy males [5]): no changes due to the direct effect of AM
- Effect on BP [6]: clear decrease in BP
